Results taken from ChEMBL document CHEMBL1129746, “Structure-based design of HIV protease inhibitors: sulfonamide-containing 5,6-dihydro-4-hydroxy-2-pyrones as non-peptidic inhibitors” (J Med Chem, 1996).

Tests used:
[1] = molecular target: Human immunodeficiency virus type 1 protease (Human immunodeficiency virus 1) (UniProt Q72874); test: (§1) Tested for inhibition of HIV protease
[2] = molecular target: Human immunodeficiency virus type 1 protease (Human immunodeficiency virus 1, UniProt Q72874); test: as §1
Outline: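 Ki measured against a tandemly linked (single-chain) HIV protease construct, used because the native dimeric enzyme dissociates at low enzyme concentration.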

Cathepsin E = molecular target: T1, Cathepsin E (Homo sapiens, UniProt P14091); test: Compound was tested for inhibition human Cathepsin E
T1 sequence (P14091 whole entry): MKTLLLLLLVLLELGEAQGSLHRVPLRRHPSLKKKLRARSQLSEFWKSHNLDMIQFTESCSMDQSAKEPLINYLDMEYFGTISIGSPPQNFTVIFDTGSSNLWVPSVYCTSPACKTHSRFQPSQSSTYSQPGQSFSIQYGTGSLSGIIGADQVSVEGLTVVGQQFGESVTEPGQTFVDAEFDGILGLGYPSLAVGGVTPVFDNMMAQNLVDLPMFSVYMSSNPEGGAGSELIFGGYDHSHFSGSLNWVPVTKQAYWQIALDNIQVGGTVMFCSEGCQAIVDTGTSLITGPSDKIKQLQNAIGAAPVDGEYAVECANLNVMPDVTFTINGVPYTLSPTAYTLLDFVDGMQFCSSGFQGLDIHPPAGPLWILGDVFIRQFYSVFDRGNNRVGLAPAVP

[3] = Volume distribution of compound reported after 5 mg/kg i.v. dose in rat; assay type: ADME, organism-based; design: dose 5 mg/kg, route intravenous; settings: in vivo, iv, read-out: Vss
Outline: (§2)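 Rats (n = 3) dosed intravenously at 5 mg/kg in 10% propylene glycol with 22.5% (hydroxypropyl)-β-cyclodextrin (2 mg/g formulation). Blood levels followed over time to derive total clearance and steady-state volume.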

[4] = Totla clearance of compound reported after 5 mg/kg i.v. dose in rat; assay type: ADME, organism-based; design: dose 5 mg/kg, route intravenous; settings: in vivo, iv, read-out: CLtotal (converted); outline: as §2
in vivo = settings: rat, plasma, iv, 5 mg/kg
Pepsin A = Pepsin A (Homo sapiens, UniProt P0DJD9); test: Inhibition of human pepsin
Sequence of Pepsin A (P0DJD9 whole entry): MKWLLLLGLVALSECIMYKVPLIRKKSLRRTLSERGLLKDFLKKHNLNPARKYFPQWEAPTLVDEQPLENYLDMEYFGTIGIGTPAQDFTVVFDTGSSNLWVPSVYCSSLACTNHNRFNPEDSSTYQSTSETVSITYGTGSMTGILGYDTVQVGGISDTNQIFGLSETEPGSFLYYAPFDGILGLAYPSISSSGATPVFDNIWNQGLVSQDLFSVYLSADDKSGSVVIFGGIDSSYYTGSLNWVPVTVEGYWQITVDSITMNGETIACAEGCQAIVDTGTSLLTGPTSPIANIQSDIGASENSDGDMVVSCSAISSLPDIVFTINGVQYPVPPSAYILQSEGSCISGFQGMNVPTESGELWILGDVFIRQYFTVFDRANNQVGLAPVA

Cathepsin D = Cathepsin D (Homo sapiens, UniProt P07339); test: Compound was tested for inhibition human Cathepsin D
Sequence of Cathepsin D (P07339 65-162 limits assumed): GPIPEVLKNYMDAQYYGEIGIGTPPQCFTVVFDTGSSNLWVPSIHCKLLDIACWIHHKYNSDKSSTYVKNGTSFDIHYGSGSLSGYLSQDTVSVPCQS
Sequence of Cathepsin D (P07339 169-412 limits assumed): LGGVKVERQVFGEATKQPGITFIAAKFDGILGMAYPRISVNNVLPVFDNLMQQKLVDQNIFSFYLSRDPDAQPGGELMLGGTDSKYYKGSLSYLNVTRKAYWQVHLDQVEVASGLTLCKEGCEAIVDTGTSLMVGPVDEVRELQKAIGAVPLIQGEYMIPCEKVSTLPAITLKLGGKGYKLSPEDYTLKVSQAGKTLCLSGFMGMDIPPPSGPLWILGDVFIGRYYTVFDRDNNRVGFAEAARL

[5] = molecular target: Human immunodeficiency virus type 1 protease (Human immunodeficiency virus 1) (UniProt Q72874); test: Compound was tested for inhibition of HIV protease in AZT Resistant HIV-1 clinical isolates in primary PBMC
Outline: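 A panel of 10 AZT-resistant HIV-1 clinical isolates was grown in primary PBMC using a standardized PBMC drug-susceptibility assay.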

[6] = Oral bioavailability of compound reported after 5 mg/kg i.v. dose in rat; assay type: ADME, organism-based; settings: in vivo, 10 mg/kg, in the assay text read “after 10 mg/kg oral dose” for “after 5 mg/kg i.v. dose”
Outline: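 Rats given 10 mg/kg orally (n = 9) in 0.01 M sodium hydroxide, pH 10, at 2 mg/g, and 5 mg/kg intravenously (n = 3) in 10% propylene glycol/22.5% hydroxypropyl-β-cyclodextrin. Time-course blood levels compared; F calculated relative to the intravenous dose.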

[7] = molecular target: Human immunodeficiency virus type 1 protease (Human immunodeficiency virus 1, UniProt Q72874, L33I/L63I/Q7K); test: Compound was tested for inhibition of HIV protease triple mutant (Q7K/L33I/L63I)
[8] = molecular target: Human immunodeficiency virus 1; test: Tested for antiviral activity in HIV-1 IIIB-infected H9 cells
[9] = test system: Human immunodeficiency virus type 1 protease (Human immunodeficiency virus 1), Q72874 [Q7K,L33I,L63I]

| SMILES | IC90 [1] [nM] | Ki [2] [nM] | IC50 [8] [nM] | other results |
| --- | --- | --- | --- | --- |
| CCC[C@@]1(CCc2ccccc2)CC(O)=C([C@H](CC)c2cccc(NS(=O)(=O)c3ccc(C(F)(F)F)cn3)c2)C(=O)O1 | – | – | – | Ki (Cathepsin E): 9000 nM; Vd [3]: 0.51 L/kg; clearance [4]: 2.83 mL/min/kg; half-life (in vivo): 5.4 h; Ki (Pepsin A): 2000 nM; Ki (Cathepsin D): 15000 nM; IC90 [5]: 150 nM; bioavailability [6]: 30%; Ki [7]: < 1 nM |
| CCCC1(CCc2ccccc2)CC(=O)C(C(CC)c2cccc(NS(=O)(=O)c3cccc4cccnc34)c2)=C(O)O1 (configuration not stated) | 3000 | 3 | – | – |
| CCC[C@]1(CCc2ccccc2)CC(=O)C([C@@H](CC)c2cccc(NS(=O)(=O)c3cn(C)cn3)c2)=C(O)O1 (stereo in doubt; Vd) [listing 1 of 2 here] | – | 0.03 | > 1000 | – |
| CCC[C@]1(CCc2ccccc2)CC(=O)C([C@@H](CC)c2cccc(NS(=O)(=O)c3cn(C)cn3)c2)=C(O)O1 (stereo in doubt; Vc) [listing 1 of 2 here] | > 1000 | – | – | – |
| CCCC1(CCc2ccccc2)CC(=O)C(C(CC)c2cccc(NS(=O)(=O)c3cn(C)cn3)c2)=C(O)O1 (configuration not stated) | – | – | – | IC90 [9]: 900 nM; IC50 [7]: 500 nM; Ki [7]: 1 nM |
| CCC[C@]1(CCc2ccccc2)CC(=O)C([C@@H](CC)c2cccc(NS(=O)(=O)c3cn(C)cn3)c2)=C(O)O1 (stereo in doubt; Vc) [listing 2 of 2 here] | – | 1 | > 1000 | – |
| CCC[C@]1(CCc2ccccc2)CC(=O)C([C@@H](CC)c2cccc(NS(=O)(=O)c3cn(C)cn3)c2)=C(O)O1 (stereo in doubt; Va) [listing 1 of 2 here] | – | 0.12 | 580 | – |
| CCC[C@]1(CCc2ccccc2)CC(=O)C([C@@H](CC)c2cccc(NS(=O)(=O)c3cn(C)cn3)c2)=C(O)O1 (stereo in doubt; Vb) [listing 1 of 2 here] | – | 0.06 | 130 | – |
| CCC[C@]1(CCc2ccccc2)CC(=O)C([C@@H](CC)c2cccc(NS(=O)(=O)c3cn(C)cn3)c2)=C(O)O1 (stereo in doubt; Vb) [listing 2 of 2 here] | 560 | – | – | – |
| CCC[C@@]1(CCc2ccccc2)CC(O)=C([C@H](CC)c2cccc(NS(=O)(=O)c3ccc(C#N)cn3)c2)C(=O)O1 | 260 | 0.007 | – | – |
| CCC[C@]1(CCc2ccccc2)CC(=O)C([C@@H](CC)c2cccc(NS(=O)(=O)c3cn(C)cn3)c2)=C(O)O1 (stereo in doubt; Va) [listing 2 of 2 here] | 1000 | – | – | – |
| CCC[C@]1(CCc2ccccc2)CC(=O)C([C@@H](CC)c2cccc(NS(=O)(=O)c3cn(C)cn3)c2)=C(O)O1 (stereo in doubt; Vd) [listing 2 of 2 here] | > 1000 | – | – | – |
| CCCC1(CCc2ccccc2)C=c2oc(=O)c(C(CC)c3ccccc3)c(O)c2=CC1 (configuration not stated) | – | 35 | – | – |
| CCC(Cc1ccccc1)c1cc(O)c(C(CC)c2ccccc2)c(=O)o1 (configuration not stated) | – | – | 3000 | – |
| CCCC1(CCc2ccccc2)CC(=O)C(C(CC)c2cccc(NS(=O)(=O)c3ccc(C#N)cc3)c2)=C(O)O1 (configuration not stated) | 4200 | 8 | – | – |

Second part, led by results:

| IC90 [1] [nM] | Ki [2] [nM] | IC50 [8] [nM] | SMILES | other results |
| --- | --- | --- | --- | --- |
| 3000 | – | – | CCC[C@@]1(CCc2ccccc2)CC(=O)C([C@@H](CC)c2cccc(NS(=O)(=O)c3ccc(C(F)(F)F)cn3)c2)=C(O)O1 (stereo in doubt; form 1) [listing 1 of 2 here] | – |
| 7300 | 17 | – | CCCC1(CCc2ccccc2)CC(=O)C(C(CC)c2cccc(NS(=O)(=O)c3ccccc3)c2)=C(O)O1 (configuration not stated) | – |
| – | 0.032 | – | CCC[C@@]1(CCc2ccccc2)CC(=O)C([C@@H](CC)c2cccc(NS(=O)(=O)c3ccc(C(F)(F)F)cn3)c2)=C(O)O1 (stereo in doubt; form 2) [listing 1 of 2 here] | – |
| 890 | 0.04 | 110 | CCC[C@@]1(CCc2ccccc2)CC(=O)C([C@@H](CC)c2cccc(NS(=O)(=O)c3ccc(C#N)cn3)c2)=C(O)O1 | – |
| 4300 | 6 | – | CCCC1(CCc2ccccc2)CC(=O)C(C(CC)c2cccc(NS(=O)(=O)c3ccc(F)cc3)c2)=C(O)O1 (configuration not stated) | – |
| – | 0.22 | – | CCC[C@@]1(CCc2ccccc2)CC(=O)C([C@@H](CC)c2cccc(NS(=O)(=O)c3ccc(C(F)(F)F)cn3)c2)=C(O)O1 (stereo in doubt; form 1) [listing 2 of 2 here] | – |
| > 1000 | 0.12 | > 1000 | CCC[C@]1(CCc2ccccc2)CC(=O)C([C@@H](CC)c2cccc(NS(=O)(=O)c3ccc(C#N)cn3)c2)=C(O)O1 | – |
| 1000 | 0.1 | 490 | CCC[C@]1(CCc2ccccc2)CC(=O)C([C@H](CC)c2cccc(NS(=O)(=O)c3ccc(C#N)cn3)c2)=C(O)O1 | – |
| 840 | 0.018 | 140 | CCC[C@]1(CCc2ccccc2)CC(=O)C([C@H](CC)c2cccc(NS(=O)(=O)c3ccc(C(F)(F)F)cn3)c2)=C(O)O1 | – |
| 1800 | – | – | CCC[C@@]1(CCc2ccccc2)CC(=O)C([C@@H](CC)c2cccc(NS(=O)(=O)c3ccc(C(F)(F)F)cn3)c2)=C(O)O1 (stereo in doubt; form 2) [listing 2 of 2 here] | – |
